Measurements: ChEMBL document CHEMBL4251682, “Nitric Oxide Inhibitory Sesquiterpenoids and Its Dimers from Artemisia freyniana” (J Nat Prod, 2018)
pIC50: −log10 of the molar value.

Tests used:
HCT-116 = assay: Cytotoxicity against human HCT116 cells by MTT assay; assay type: functional, cell-based
How it was run: (§1)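 MTT-based growth inhibition of HCT116 and DU145 cells following an established protocol, with taxol as positive control.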

DU-145 = assay: Cytotoxicity against human DU145 cells by MTT assay; assay type: functional, cell-based; how it was run: as §1
RAW264.7 [1] = assay: Cytotoxicity against mouse RAW264.7 cells assessed as effect on cell viability at 50 uM by MTT assay; assay type: cell-based; details: raw264.7, 50 µM
RAW264.7 [2] = assay: Inhibition of LPS-induced nitric oxide production in mouse RAW264.7 cells after 24 hrs by Griess assay; assay type: functional, cell-based; details: RAW264.7, 24 h

pIC50 (RAW264.7 [2])	SMILES	pIC50 (HCT-116)	pIC50 (DU-145)	Activity (RAW264.7 [1])
	C=C(C(=O)O)[C@H]1C[C@@]23O[C@@]2(C)CCC[C@]3(C)C[C@@H]1OC(C)=O	< 4.30	< 4.30	Non-Toxic
4.97	C=C(C(=O)O)[C@@H]1C[C@@H]2O[C@@]23CCC[C@H](C)[C@@]3(C)C1	< 4.30	< 4.30	Non-Toxic
4.97	C[C@@H]1C[C@H]2[C@@H]3CCC4=CC(=O)C=C[C@]4(C)[C@@]3(F)[C@@H](O)C[C@]2(C)[C@@]1(O)C(=O)CO [DEXAMETHASONE]			
4.72	C=C(C(=O)O)[C@@H]1CC=C2[C@H](O)CC[C@H](C)[C@@]2(C)C1	< 4.30	< 4.30	Non-Toxic
